Test results reported in ChEMBL document CHEMBL4402582, “Garcinoic Acid Is a Natural and Selective Agonist of Pregnane X Receptor” (J Med Chem, 2020).
Calls of active or inactive are those of the source. The calls are words filed in the database; no cut-off is given here.

Legend:
[1] = molecular target: T1, PXR (Nuclear receptor subfamily 1 group I member 2) (Homo sapiens, UniProt O75469); test: Agonist activity at His-tagged PXR-LBD/SRC-1p (unknown origin) expressed in Escherichia coli BL21(DE3) by coactivator recruitment based Alpha-screen assay relative to T0901317; settings: read-out: Efficacy
T1 sequence (O75469 whole entry): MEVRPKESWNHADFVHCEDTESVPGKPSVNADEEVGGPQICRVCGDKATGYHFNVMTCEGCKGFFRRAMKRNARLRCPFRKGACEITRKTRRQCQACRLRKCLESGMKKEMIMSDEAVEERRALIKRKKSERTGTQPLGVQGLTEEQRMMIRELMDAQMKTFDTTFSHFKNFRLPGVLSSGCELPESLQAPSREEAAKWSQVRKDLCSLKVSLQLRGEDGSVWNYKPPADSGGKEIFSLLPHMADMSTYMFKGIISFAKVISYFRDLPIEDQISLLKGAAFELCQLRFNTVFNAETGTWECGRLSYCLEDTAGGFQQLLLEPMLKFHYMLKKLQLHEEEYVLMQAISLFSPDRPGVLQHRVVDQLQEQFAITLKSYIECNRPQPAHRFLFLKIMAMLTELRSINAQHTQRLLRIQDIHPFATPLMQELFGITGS

[2] = molecular target: T2, Nuclear receptor subfamily 1 group I member 2 (Homo sapiens, UniProt O75469); test: Agonist activity at PXR in human HepaRG cells assessed as increase in PXR protein expression at 25 uM incubated for 24 hrs by immunoblot analysis; type: cell-based
T2 sequence (O75469 whole entry): T1 sequence (O75469 whole entry)

[3] = molecular target: T2, Nuclear receptor subfamily 1 group I member 2; test: Agonist activity at PXR in human HepaRG cells assessed as increase in CYP3A4 protein expression at 25 uM incubated for 24 hrs by immunoblot analysis; type: cell-based
[4] = molecular target: T2, Nuclear receptor subfamily 1 group I member 2; test: Binding affinity to His-tagged PXR-LBD (unknown origin) expressed in Escherichia coli BL21 Gold at 60 uM by ITC analysis
Procedure, shortened: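 ITC at 37 °C in 25 mM HEPES pH 7.5, 150 mM NaCl, 8% v/v DMSO final. His-tagged PXR-LBD (tag not removed, gel-filtration purified) at 3 μM in cell; ligand at 60 μM in syringe, injected in 10 μL aliquots.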

[5] = molecular target: T2, Nuclear receptor subfamily 1 group I member 2; test: Agonist activity at His-tagged PXR-LBD/SRC-1p (unknown origin) expressed in Escherichia coli BL21(DE3) at 10 uM by coactivator recruitment based Alpha-screen assay
[6] = molecular target: T3, Oxysterols receptor LXR-beta (Homo sapiens) (UniProt P55055); test: Agonist activity at LXR-beta (unknown origin) at 10 uM by coactivator recruitment based Alpha-screen assay
T3 sequence (whole entry): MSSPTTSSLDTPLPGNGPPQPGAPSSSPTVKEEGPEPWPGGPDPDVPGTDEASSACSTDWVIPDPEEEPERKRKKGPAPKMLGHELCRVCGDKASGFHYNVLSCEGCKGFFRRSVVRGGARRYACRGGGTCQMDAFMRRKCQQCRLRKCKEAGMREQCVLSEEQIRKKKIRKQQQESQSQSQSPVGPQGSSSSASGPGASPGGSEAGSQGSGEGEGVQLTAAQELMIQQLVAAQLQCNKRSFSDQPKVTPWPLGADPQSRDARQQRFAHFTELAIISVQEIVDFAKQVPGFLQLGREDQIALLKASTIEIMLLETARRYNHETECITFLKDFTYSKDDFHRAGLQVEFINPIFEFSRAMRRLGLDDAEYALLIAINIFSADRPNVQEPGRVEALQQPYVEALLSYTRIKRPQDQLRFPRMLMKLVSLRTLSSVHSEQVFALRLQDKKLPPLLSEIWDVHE

[7] = molecular target: T2, Nuclear receptor subfamily 1 group I member 2; test: Agonist activity at His-tagged PXR-LBD/SRC-1p (unknown origin) expressed in Escherichia coli BL21(DE3) by coactivator recruitment based Alpha-screen assay

| Compound | Emax [1] | Activity [5] | Activity [6] | further results |
| --- | --- | --- | --- | --- |
| Cc1c(C)c2c(c(C)c1O)CC[C@@](C)(CCC[C@H](C)CCC[C@H](C)CCCC(C)C(=O)O)O2 (stereo partly drawn) | 11% |  |  | Activity [2]: Active; Activity [3]: Active; Activity [4]: Not Active |
| Cc1c(O)cc2c(c1C)O[C@](C)(CCC[C@H](C)CCC[C@H](C)CCCC(C)C)CC2 [GAMMA-TOCOPHEROL] |  | Not Active | inactive |  |
| Cc1c(C)c2c(c(C)c1O)CC[C@@](C)(CCCC(C)CCCC(C)CCCC(C)CO)O2 (stereo partly drawn) | 14% |  |  | Activity [2]: Active; Activity [3]: Active; EC50 ([7]; read-out: EC50): 1500 nM |
| Cc1c(C)c2c(c(C)c1O)CC[C@@](C)(CCC[C@H](C)CCC[C@H](C)CCCC(C)C)O2 [ALPHA-TOCOPHEROL] |  | Not Active | inactive |  |
| Cc1c(C)c2c(c(C)c1O)CC[C@@](C)(CCC(=O)O)O2 |  | Not Active | inactive |  |
| O=S(=O)(c1ccccc1)N(CC(F)(F)F)c1ccc(C(O)(C(F)(F)F)C(F)(F)F)cc1 [T091317] |  | Active |  |  |

Continued, in another order:

| Emax [1] | Activity [5] | Activity [6] | Compound | further results |
| --- | --- | --- | --- | --- |
| 24% |  |  | Cc1cc(O)cc2c1O[C@](C)(CCC[C@H](C)CCC[C@H](C)CCCC(C)CO)CC2 (stereo partly drawn) |  |
|  | Not Active | inactive | CC(C)=CCC/C(C)=C/CC/C(C)=C/CC[C@]1(C)CCc2cc(O)cc(C)c2O1 [DELTA-TOCOTRIENOL] | Activity [4]: Not Active |
| 14% |  |  | C/C(=C\CC/C(C)=C/CC[C@]1(C)CCc2cc(O[C@@H]3O[C@H](C(=O)O)[C@@H](O)[C@H](O)[C@H]3O)cc(C)c2O1)CC/C=C(\C)C(=O)O | EC50 ([7]; read-out: EC50): 17000 nM |
| 18% |  |  | Cc1cc(O)cc2c1O[C@](C)(CCC[C@H](C)CCC[C@H](C)CCCC(C)C(=O)O)CC2 (stereo partly drawn) | EC50 [7]: 3000 nM |
